This is an account of results in ChEMBL document CHEMBL4118255, “Synthesis and antibacterial evaluation of novel 11-O-aralkylcarbamoyl-3-O-descladinosylclarithromycin derivatives” (2018).

What is called MIC is the lowest concentration found to suppress growth. A low value points to greater potency.

The structures appear in SMILES notation. Converted amounts (≈) assume the structure as drawn.

Format in all cases: functional
Test [1] has as its system Streptococcus pneumoniae. Nature of the test: Antibacterial activity against erythromycin-resistant Streptococcus pneumoniae A22072 harboring mefA gene after 24 hrs by […]. To be noted: A22072, 24 h.
The subject of test [2] is Escherichia coli. Nature of the test: Antibacterial activity against penicillin-susceptible Escherichia coli ATCC 25922 incubated for 24 hrs by […]. To be noted: ATCC 25922, 24 h.
The test system of test [3] is Streptococcus pyogenes. Nature of the test: Antibacterial activity against erythromycin-resistant Streptococcus pyogenes R1 after 24 hrs by tube-dilution method. To be noted: R1, 24 h.
Test [4] concerns Pseudomonas aeruginosa. In words: Antibacterial activity against penicillin-susceptible Pseudomonas aeruginosa ATCC 27853 incubated for 24 hrs by […]. The following applies: ATCC 27853, 24 h.
Test [5] deals with Bacillus subtilis. In words: Antibacterial activity against erythromycin-susceptible Bacillus subtilis ATCC 9372 after 24 hrs by tube-dilution method. To be noted: ATCC 9372, 24 h. In outline: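 MIC by standard NCCLS broth microdilution. Reference macrolides clarithromycin and azithromycin run alongside.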
Test [6] deals with Staphylococcus aureus. Nature of the test: Antibacterial activity against methicillin-resistant Staphylococcus aureus ATCC 43300 after 24 hrs by tube-dilution method. To be noted: ATCC 43300, 24 h. The essentials:
(§1)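 MIC determined by the NCCLS-recommended standard broth microdilution method against erythromycin-resistant S. pneumoniae strains (A22072 mef, B1 erm, AB11 erm plus mef) and methicillin-resistant S. aureus ATCC43300.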

In test [7] the test system is Streptococcus pyogenes. In words: Antibacterial activity against erythromycin-susceptible Streptococcus pyogenes after 24 hrs […].
In test [8] the test system is Streptococcus pneumoniae. In words: Potency index, ratio of azithromycin MIC to compound MIC for erythromycin-resistant Streptococcus pneumoniae A22072 harboring mefA gene.
In test [9] the test system is Staphylococcus aureus. Nature of the test: Antibacterial activity against erythromycin-susceptible Staphylococcus aureus ATCC 25923 after 24 hrs by […]. The following applies: ATCC 25923, 24 h.
Test [10] relates to Streptococcus pneumoniae. In words: Antibacterial activity against erythromycin-resistant Streptococcus pneumoniae AB11 harboring ermB and mefA genes after 24 hrs by tube-dilution method. The following applies: AB11, 24 h. In outline:
as §1

Test [11] relates to Streptococcus pneumoniae. In words: Antibacterial activity against erythromycin-resistant Streptococcus pneumoniae B1 harboring ermB gene after 24 hrs by tube-dilution method. To be noted: B1, 24 h. In outline: as §1
The subject of test [12] is Streptococcus pneumoniae. Nature of the test: Potency index, ratio of clarithromycin MIC to compound MIC for erythromycin-resistant Streptococcus pneumoniae A22072 harboring mefA gene.
Test [13] has as its system Staphylococcus aureus. In words: Potency index, ratio of clarithromycin MIC to compound MIC for methicillin-resistant Staphylococcus aureus ATCC 43300.
Test [14] relates to Staphylococcus aureus. In words: Potency index, ratio of azithromycin MIC to compound MIC for methicillin-resistant Staphylococcus aureus ATCC 43300.

Turning to `CC[C@H]1OC(=O)[C@H](C)C(=O)[C@H](C)[C@@H](O[C@@H]2O[C@H](C)C[C@H](N(C)C)[C@H]2O)[C@](C)(OC)C[C@@H](C)C(=O)[C@H](C)[C@@H](OC(=O)NCCNC(=O)C#Cc2ccc(C)cc2)[C@]1(C)O`, the MIC in test [1] was 0.5 µg/mL (≈ 0.613 µM); in [2], > 128 µg/mL; in test [3] it was > 128 µg/mL; in test [4], 128 µg/mL (≈ 157 µM); in test [5], 1 µg/mL (≈ 1.23 µM); in test [6], 128 µg/mL (≈ 157 µM). For the same molecule, the minimum inhibitory concentration (MIC) in test [7] is 0.25 µg/mL (≈ 0.306 µM); in [9], 8 µg/mL (≈ 9.8 µM); in [10], 64 µg/mL (≈ 78.4 µM); in [11], 128 µg/mL (≈ 157 µM). In addition, the values for the Ratio in test [8] and in test [12] were 8 and 4, respectively.
In the case of `CC[C@H]1OC(=O)[C@H](C)[C@@H](OC(=O)Cc2cccnc2)[C@H](C)[C@@H](O[C@@H]2O[C@H](C)C[C@H](N(C)C)[C@H]2O)[C@](C)(OC)C[C@@H](C)C(=O)[C@H](C)[C@@H](OC(=O)NCCNC(=O)c2ccc([N+](=O)[O-])cc2)[C@]1(C)O`, the minimum inhibitory concentration (MIC) in test [1] is 0.5 µg/mL (≈ 0.53 µM); in test [2], 64 µg/mL (≈ 67.8 µM); in test [3], > 128 µg/mL; in test [4] it was 64 µg/mL (≈ 67.8 µM); in test [5] it was 2 µg/mL (≈ 2.12 µM); in test [6] it was 128 µg/mL (≈ 136 µM). Besides, the minimal inhibitory concentration (MIC) came to 0.03 µg/mL (≈ 0.0318 µM) in test [7], 1 µg/mL (≈ 1.06 µM) in [9], 8 µg/mL (≈ 8.47 µM) in test [10] and 32 µg/mL (≈ 33.9 µM) in test [11]. Further, the Ratio in [8] was 8; in [12] it was 4.
Regarding `CC[C@H]1OC(=O)[C@H](C)C(=O)[C@H](C)[C@@H](O[C@@H]2O[C@H](C)C[C@H](N(C)C)[C@H]2O)[C@](C)(OC)C[C@@H](C)C(=O)[C@H](C)[C@@H](OC(=O)NCCNC(=O)C#Cc2ccc(Br)cc2)[C@]1(C)O`, the Ratio in test [13] and in test [14] was 8 each time. For the same molecule, the MIC in [1] was 2 µg/mL (≈ 2.27 µM); in test [2] it was 128 µg/mL (≈ 145 µM); in [3] it was 64 µg/mL (≈ 72.7 µM); in [4], > 128 µg/mL; in test [5], 1 µg/mL (≈ 1.14 µM); in test [6], 16 µg/mL (≈ 18.2 µM). Also, the minimum inhibitory concentration (MIC) in test [7] was 1 µg/mL (≈ 1.14 µM); in test [9] it was 8 µg/mL (≈ 9.08 µM); in [10], 32 µg/mL (≈ 36.3 µM); in test [11], 128 µg/mL (≈ 145 µM).
As for `CC[C@H]1OC(=O)[C@H](C)[C@@H](OC(=O)Cc2cccnc2)[C@H](C)[C@@H](O[C@@H]2O[C@H](C)C[C@H](N(C)C)[C@H]2O)[C@](C)(OC)C[C@@H](C)C(=O)[C@H](C)[C@@H](OC(=O)NCCNC(=O)/C=C/c2ccc([N+](=O)[O-])cc2)[C@]1(C)O`, the minimum inhibitory concentration (MIC) in test [1] is 1 µg/mL (≈ 1.03 µM); in [2], 128 µg/mL (≈ 132 µM); in [3], > 128 µg/mL; in test [4] it was 128 µg/mL (≈ 132 µM); in [5] it was 4 µg/mL (≈ 4.12 µM); in test [6] it was 64 µg/mL (≈ 66 µM). The MIC stood at 0.125 µg/mL (≈ 0.129 µM) in [7], 8 µg/mL (≈ 8.25 µM) in [9], 8 µg/mL (≈ 8.25 µM) in test [10] and 32 µg/mL (≈ 33 µM) in test [11].
As for `CC[C@H]1OC(=O)[C@H](C)[C@@H](OC(=O)Cc2cccnc2)[C@H](C)[C@@H](O[C@@H]2O[C@H](C)C[C@H](N(C)C)[C@H]2O)[C@](C)(OC)C[C@@H](C)C(=O)[C@H](C)[C@@H](OC(=O)NCCNC(=O)C#Cc2ccc(C)cc2)[C@]1(C)O`, the minimum inhibitory concentration (MIC) is 1 µg/mL (≈ 1.07 µM) in [1]; > 128 µg/mL in test [2]; > 128 µg/mL in test [3]; > 128 µg/mL in test [4]; 2 µg/mL (≈ 2.13 µM) in test [5]; 128 µg/mL (≈ 137 µM) in [6]. In addition, the minimum inhibitory concentration (MIC) in test [7] amounted to 0.25 µg/mL (≈ 0.267 µM); in test [9], 8 µg/mL (≈ 8.54 µM); in test [10], 32 µg/mL (≈ 34.1 µM); in test [11], 64 µg/mL (≈ 68.3 µM).
In the case of `CC[C@H]1OC(=O)[C@H](C)C(=O)[C@H](C)[C@@H](O[C@@H]2O[C@H](C)C[C@H](N(C)C)[C@H]2O)[C@](C)(OC)C[C@@H](C)C(=O)[C@H](C)[C@@H](OC(=O)NCCNC(=O)C#Cc2ccc(Cl)cc2)[C@]1(C)O`, the MIC was 2 µg/mL (≈ 2.39 µM) in test [1]; > 128 µg/mL in test [2]; 128 µg/mL (≈ 153 µM) in [3]; > 128 µg/mL in [4]; 2 µg/mL (≈ 2.39 µM) in [5]; 64 µg/mL (≈ 76.5 µM) in test [6]. The MIC amounted to 1 µg/mL (≈ 1.2 µM) in [7], 8 µg/mL (≈ 9.56 µM) in test [9], 64 µg/mL (≈ 76.5 µM) in test [10] and 128 µg/mL (≈ 153 µM) in [11].
Take `CC[C@H]1OC(=O)[C@H](C)[C@@H](OC(=O)Cc2cccnc2)[C@H](C)[C@@H](O[C@@H]2O[C@H](C)C[C@H](N(C)C)[C@H]2O)[C@](C)(OC)C[C@@H](C)C(=O)[C@H](C)[C@@H](OC(=O)NCCNC(=O)/C=C/c2ccco2)[C@]1(C)O`: the Ratio in test [13] and in [14] was 4 in each case. For the same molecule, the minimum inhibitory concentration (MIC) in test [1] is 1 µg/mL (≈ 1.09 µM); in test [2], 128 µg/mL (≈ 140 µM); in test [3], > 128 µg/mL; in test [4], > 128 µg/mL; in test [5], 8 µg/mL (≈ 8.74 µM); in [6], 32 µg/mL (≈ 35 µM). Besides, the minimum inhibitory concentration (MIC) stood at 0.125 µg/mL (≈ 0.137 µM) in [7], 16 µg/mL (≈ 17.5 µM) in test [9], 16 µg/mL (≈ 17.5 µM) in [10] and 64 µg/mL (≈ 69.9 µM) in test [11].
As to `CC[C@H]1OC(=O)[C@H](C)C(=O)[C@H](C)[C@@H](O[C@@H]2O[C@H](C)C[C@H](N(C)C)[C@H]2O)[C@](C)(OC)C[C@@H](C)C(=O)[C@H](C)[C@@H](OC(=O)NCCNC(=O)C#Cc2ccc(F)cc2)[C@]1(C)O`, the MIC in test [1] was 2 µg/mL (≈ 2.44 µM); in [2], > 128 µg/mL; in [3], > 128 µg/mL; in [4], > 128 µg/mL; in [5] it was 2 µg/mL (≈ 2.44 µM); in [6] it was 128 µg/mL (≈ 156 µM). The MIC in test [7] turned out to be 1 µg/mL (≈ 1.22 µM); in test [9], 16 µg/mL (≈ 19.5 µM); in [10] it was 64 µg/mL (≈ 78.1 µM); in test [11], 128 µg/mL (≈ 156 µM).
With `CC[C@H]1OC(=O)[C@H](C)C(=O)[C@H](C)[C@@H](O[C@@H]2O[C@H](C)C[C@H](N(C)C)[C@H]2O)[C@](C)(OC)C[C@@H](C)C(=O)[C@H](C)[C@@H](OC(=O)NCCNC(=O)C#Cc2ccccc2)[C@]1(C)O`, the minimum inhibitory concentration (MIC) in [1] was 4 µg/mL (≈ 4.99 µM); in test [2], > 128 µg/mL; in test [3], > 128 µg/mL; in [4], > 128 µg/mL; in test [5], 4 µg/mL (≈ 4.99 µM); in [6] it was 128 µg/mL (≈ 160 µM). In addition, the minimum inhibitory concentration (MIC) in [7] was determined as 2 µg/mL (≈ 2.49 µM); in [9], 32 µg/mL (≈ 39.9 µM); in test [10], 128 µg/mL (≈ 160 µM); in test [11], 128 µg/mL (≈ 160 µM).
In the case of `CC[C@H]1OC(=O)[C@H](C)C(=O)[C@H](C)[C@@H](O[C@@H]2O[C@H](C)C[C@H](N(C)C)[C@H]2O)[C@](C)(OC)C[C@@H](C)C(=O)[C@H](C)[C@@H](OC(=O)NCCNC(=O)C#Cc2ccccc2Cl)[C@]1(C)O`, the minimum inhibitory concentration (MIC) in test [1] was 2 µg/mL (≈ 2.39 µM); in test [2], > 128 µg/mL; in test [3], > 128 µg/mL; in test [4], > 128 µg/mL; in test [5] it was 4 µg/mL (≈ 4.78 µM); in test [6] it was 128 µg/mL (≈ 153 µM). In addition, the minimum inhibitory concentration (MIC) came to 1 µg/mL (≈ 1.2 µM) in test [7], 16 µg/mL (≈ 19.1 µM) in test [9], 128 µg/mL (≈ 153 µM) in [10] and 128 µg/mL (≈ 153 µM) in test [11].
